# Sampled rows, rich in hits. Any-hit rate of the full collection: about 4.6%.
# OX1R antag-1: antagonists of human orexin 1 receptor (OX1R). OX1R-expressing cells, FRET antagonist read-out. inhibition, % at 6.6 µM. O43613. AID 485270. 330,000 tested, 1.8% active; in the data active = inhibition mostly above about 38%, no sharp cut-off; inactive = mostly below about 40%;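 note: 0% = agonist challenge alone and 100% = reference antagonist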
# Target sequence (O43613 whole entry, looked up): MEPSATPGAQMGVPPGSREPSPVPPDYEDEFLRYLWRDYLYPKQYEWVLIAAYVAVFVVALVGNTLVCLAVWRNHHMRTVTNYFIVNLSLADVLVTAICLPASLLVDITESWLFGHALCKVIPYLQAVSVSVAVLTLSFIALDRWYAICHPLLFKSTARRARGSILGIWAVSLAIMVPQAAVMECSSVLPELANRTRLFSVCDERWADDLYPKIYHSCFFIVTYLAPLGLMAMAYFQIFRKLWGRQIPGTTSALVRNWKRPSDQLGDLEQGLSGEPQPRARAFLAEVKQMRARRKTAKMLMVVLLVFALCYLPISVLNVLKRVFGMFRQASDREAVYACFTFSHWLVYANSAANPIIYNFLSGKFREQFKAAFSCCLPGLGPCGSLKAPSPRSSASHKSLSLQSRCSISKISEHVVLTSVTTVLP
# GPR7 antag: antagonists of human GPR7 (neuropeptides B/W receptor 1) | P48145 | GPR7-expressing cells, fluorescence antagonist assay | inhibition, % at 4.4 µM | 290,000 tested, 1.1% active; in the data active = inhibition above about 16%, passing the limit was not always enough;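 note: cells stimulated with the agonist NPW; 0% = agonist with vehicle and 100% = vehicle without agonist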
# TAAR1 ag: human TAAR1 agonism. CHO RD-HGA16 TAAR1, Fluo-8 calcium fluorescence; vehicle wells 0%, saturating PEA agonist 100%. activation, % at 3 µM. Q96RJ0. 360,000 tested, 0.99% active;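 active = activation above the mean activation of all test compounds in the run plus 3 SD, cut at about 38% in these data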
#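 System: CHO RD-HGA16 cells carrying human TAAR1 plus Gα16; Incubation: 17-24 h seeding, 75 min 37 °C dye, 30 min RT; Measured by: Fluo-8 fluorescence, 5 s baseline then 140 s kinetic read; Control set: DMSO and PEA EC100; Replication: single well for each compound.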
# TAAR1 antag: antagonists of human TAAR1. Q96RJ0. CHO RD-HGA16 TAAR1, Fluo-8 calcium fluorescence, antagonist. inhibition, % at 3 µM. 360,000 tested, 1.5% active;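 active = inhibition above a per-plate cutoff, the mean inhibition of test compounds on that plate plus 3 SD, cut at about 49% in these data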;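 note: 0% = DMSO plus EC80 beta-PEA response and 100% = DMSO alone without agonist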
#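 Material: CHO RD-HGA16 cells bearing hTAAR1; compound dosing: one-point dosing, 3 µM nominal final; schedule: dye loading 75 min at 37 °C, then 30 min room temperature; measured by: calcium fluorescence with Fluo-8; control set: vehicle and agonist controls; replication: n of 1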
# OX1R antag-2: blocks the human orexin 1 receptor. CHO/OX1R cells, Fluo-8 calcium fluorescence, orexin A. inhibition, % at 5 µM. 330,000 tested, 0.43% active. AID 434989;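 active = inhibition above its plate's threshold, mean inhibition of all tested compounds on the plate plus 3 SD, cut at about 37% in these data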;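 note: 0% = orexin A challenge wells and 100% = SB-334867-A antagonist wells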
# CHO parental Ca: counter-screen: ATP calcium response change in parental CHO cells; parental CHO-K1, ATP-induced calcium, Fluo-8 fluorescence; inhibition, % at 5.6 µM; 330,000 tested, 0.63% active;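 active = inhibition above that plate's mean sample inhibition plus 3 SD, cut at about 26% in these data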;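 note: 0% = ATP-challenged DMSO wells and 100% = DMSO wells without ATP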
#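 Measured by: calcium-sensitive Fluo-8 fluorescence / Test system: CHO parental line / Controls: ATP-challenged DMSO wells low, unchallenged DMSO wells high / Measure: % inhibition / Compound: single nominal dose of 5.6 µM per compound / Replicates: single well per compound, no replicates / Reagent: ATP as calcium-mobilizing challenge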
# Numbers without * were called inactive; . = no result given.
SMILES,OX1R antag-1,GPR7 antag,TAAR1 ag,TAAR1 antag,OX1R antag-2,CHO parental Ca
OC(c1cc(-c2cccc(Cl)c2)nc2ccccc12)C1CCCCN1 (stereo unspecified),.,.,29.3,44.0,.,.
CC(=O)Nc1ccc(S(=O)(=O)NCCc2ccc(F)cc2)cc1,10.3,-13.7,3.7,4.6,-11.9,-4.7
O=C(Nc1cccc([N+](=O)[O-])c1)Nc1ccc2c(c1)CCC2,61.6*,19.2,2.5,30.9,4.8,43.2*
Cc1ccc(O)c(NC(=O)CSc2n[nH]c(-c3ccccc3)n2)c1,35.8,-11.5,6.7,-7.3,8.0,13.0
CCCSc1nc(C)cc(C)c1S(=O)(=O)c1ccccc1C,34.1,-11.3,16.4,30.4,53.7*,28.0
NC(=S)N=Nc1c(O)[nH]c2ccccc12,26.3,-6.8,1.1,7.0,-8.9,-3.9
Cc1c(C(=O)Nc2ccc3c(c2)OCCO3)sc2nc(-c3ccccc3)cn12,65.6*,7.3,10.5,64.4*,67.5*,45.6*
CC1(C)CC(=O)C(N=Nc2ccc(OC(F)F)cc2)=C(O)C1,55.5*,-11.7,0.2,-2.0,-16.2,-7.9
O=C(Nc1ccc2snnc2c1)N1CCCCC1,20.6,-2.3,3.0,-0.5,-5.7,-2.9
Cc1cc2ccccc2n2c(SCC(=O)N3CCc4ccccc4C3)nnc12,72.6*,-11.6,9.3,7.9,26.4,-26.1
COC(=O)c1ccccc1S(=O)(=O)N(CCCO)Cc1cc2c(C)ccc(C)c2[nH]c1=O,45.6*,-6.0,12.2,19.5,-5.5,-16.2
Cc1ccc(/C=N/NC(=O)c2nnn(-c3nonc3N)c2-c2ccccc2)o1,10.4,-1.4,42.9*,-8.4,9.4,-12.1
COc1ccc(-c2[nH]ncc2-c2ccc(Cl)cc2)c(O)c1,11.5,-4.7,1.9,11.5,19.6,71.8*
CC(C)(C)CNC(=O)C1(C)CCN1C(=O)C1(c2ccccc2)CC1 (stereo unspecified),.,.,-0.6,-20.7,.,.
O=[N+]([O-])c1ccc(-c2nnc3n2CCCCC3)cc1,32.2*,1.2,1.0,-13.5,-15.5,-6.2
N#Cc1cc2nc(O)c(O)nc2cc1[N+](=O)[O-],76.2*,.,-0.7,4.3,11.6,1.2
O=C1c2ccccc2C(=O)N1Nc1ccc([N+](=O)[O-])cc1[N+](=O)[O-],68.0*,-6.1,1.4,12.4,-21.3,-7.0
COc1cc2nc(N(CCCN(C)C)C(=O)c3ccc(S(=O)(=O)N4CCc5ccccc54)cc3)sc2cc1OC,9.1,.,39.9*,-9.0,-17.7,-13.9
CC(=O)Oc1ccc(N(C(C)=O)S(=O)(=O)c2ccc(Cl)cc2)c2ccccc12,5.3,12.0,-2.4,-1.8,-10.0,5.9
Cc1cccc(NC(=O)C2(c3ccccc3)CCOCC2)c1,14.8,-10.5,2.5,-2.3,-6.0,-13.5
COC(=O)c1ccc(C)c(NC(=O)c2c(-c3ccccc3)noc2C)c1,38.3*,-5.9,1.4,8.3,10.4,-12.3
CCCC(=O)N1CCN(c2ccc(NC(=O)c3cccs3)cc2Cl)CC1,9.0,-12.0,4.2,8.5,-33.5,-15.4
N#Cc1ccc2c(=O)n(-c3ccccc3)sc2c1,.,.,31.8,19.5,.,.
Cc1nn(-c2ccccc2)c2c1C(O)n1c(nc3ccccc31)S2 (stereo unspecified),21.4,8.3,17.4,50.3*,-20.7,-18.3
COc1ccccc1OCCNS(=O)(=O)c1ccc2oc3ccccc3c2c1,63.1,-5.9,4.5,-4.4,24.9,-15.8
SMILES,OX1R antag-1,GPR7 antag,TAAR1 ag,TAAR1 antag,OX1R antag-2,CHO parental Ca
O=[N+]([O-])c1cccc(-c2nnc(-c3ccccc3)o2)c1,24.0,2.7,-0.8,5.0,-7.0,-3.6
O=C1C(NS(=O)(=O)c2cccs2)=C(N2CCN(c3cccc(C(F)(F)F)c3)CC2)C(=O)c2ccccc21,45.9,0.3,4.1,11.7,-35.3,-2.1
Cc1cc(O)ccc1-c1cc(C(=O)NCc2ccc(F)cc2)[nH]n1,.,.,49.0*,32.3,.,.
O=C(c1ccccc1NS(=O)(=O)c1ccc([N+](=O)[O-])cc1[N+](=O)[O-])N1O[C@@H]2C=C[C@H]1C2,45.6*,.,-0.5,-11.7,-6.7,-8.0
N#Cc1nc(-c2ccco2)oc1N1CCC(Cc2ccccc2)CC1,2.8,9.5,4.2,-2.7,-8.4,-12.3
CCCCN(C=O)c1c(CC)nc2ccc(C(=O)NCCOc3ccc(OC)cc3)cn12,.,.,1.0,15.2,.,.
